What was measured:
[1] = tested on: Hepatitis C virus NS5B S96T/N142T mutant; assay: Antiviral activity against HCV expressing NS5B polymerase S96T/N142T mutation infected in human ET-lunet cells
Hepatitis C virus [2] = assay: Antiviral activity against HCV infected in human clone A cells; assay type: functional, Hepacivirus hominis; details: Hepatitis C virus
Procedure, shortened: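 Clone A replicon cells seeded at 1500 cells/well. Compounds serially diluted in G418-free culture medium and added, then incubated 4 days at 37 °C in 5% CO2. HCV RNA quantified by real-time RT-PCR as ΔCt relative to the mean no-drug control.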

CCRF-CEM [3] = assay: Cytotoxicity against human CEM cells assessed as inhibition of ribosomal DNA up to 100 uM; assay type: cell-based
Procedure, shortened: (§1)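 CEM or HepG2 cells at 1 × 10^4 per well, compound serially diluted from 100 μM, 14 days at 37 °C, 5% CO2. Medium with compound renewed on days 7 and 11. Total DNA extracted; mitochondrial COXII DNA and rDNA measured by multiplex quantitative PCR. ΔCt converted to log reduction, inhibition relative to untreated cells, and the 90% inhibitory concentration reported.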

Hepatitis C virus [4] = assay: Antiviral activity against HCV expressing NS5B polymerase S282T mutation infected in clone A cells; assay type: functional, Hepacivirus hominis
Procedure, shortened: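 Replicon cells seeded at 1500 (clone A) or 3000 (ET-lunet) per well. Serially diluted compound added in medium without G418, 4 days at 37 °C, 5% CO2. HCV RNA measured by real-time RT-PCR as ΔCt versus no-drug control. EC90 calculated; fold change of S282T mutant versus wild-type replicon EC90. At least three independent experiments.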

Hepatitis C virus [5] = assay: Antiviral activity against HCV infected in human ET-lunet cells; assay type: functional, Hepacivirus hominis
Procedure, shortened: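 ET-lunet replicon cells seeded at 3000 cells/well. Compounds serially diluted in culture medium without G418 and added to cells, which were incubated 4 days at 37 °C in 5% CO2. HCV RNA replication measured by quantitative real-time RT-PCR as ΔCt against the mean no-drug control threshold cycle. EC90, the concentration giving 90% inhibition, was calculated.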

CCRF-CEM [6] = assay: Cytotoxicity against human CEM cells assessed as inhibition of mitochondrial DNA up to 100 uM; assay type: cell-based
Procedure, shortened: as §1

For CC(C)OC(=O)[C@H](C)N[P@@](=O)(OC[C@H]1O[C@@H](n2ccc(=O)[nH]c2=O)[C@](C)(F)[C@@H]1O)Oc1ccccc1, which EC90 [1] is on record?
The EC90 was 1.3 µM.

What about the EC90 (Hepatitis C virus [2]) of the same compound?
Its EC90 is 7.5 µM.

What about the Activity (CCRF-CEM [3]) of the same compound?
Its Activity is “Non-toxic”.

And the EC90 (Hepatitis C virus [4])?
Its EC90 is > 100 µM.

What about the EC90 (Hepatitis C virus [5]) of the same compound?
The EC90 was 3.3 µM.

And the Activity (CCRF-CEM [6])?
Its Activity is “Non-toxic”.

— ChEMBL document CHEMBL1255219, “Discovery of a β-d-2'-deoxy-2'-α-fluoro-2'-β-C-methyluridine nucleotide prodrug (PSI-7977) for the treatment of hepatitis C virus” (J Med Chem, 2010)
